A short description of data set [1]: folding enthalpy; higher = less favourable; fluorescence melt of hairpins on a sequencing array, two-state fit. The settings on record: sodium 0.088 M. In a few lines:
(§1)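 In 50 mM Na-HEPES pH 8.0 containing 25 mM NaCl, hairpins from the library on a sequenced MiSeq flow cell were imaged for Cy3 fluorescence at 2.5 °C steps up to 60 °C, with Cy3 and quencher oligos annealed. After normalisation to pre-quench Cy3 and to control constructs, two-state fits with bootstrapping gave melting temperature and folding enthalpy. Four replicates were combined by inverse-variance weighting, and fitted temperatures were shifted up by 9.35 °C to match UV melts.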

The nature of data set [2]: melting temperature; fluorescence melt of hairpins on a sequencing array, two-state fit, raised by 9.35 °C to match UV melts. The settings on record: sodium 0.088 M. In a few lines:
as §1

Turning to GTCTTCGGAAACAAAGAC (((((.(....).))))), in data set [1], the folding enthalpy was -29.7 kcal/mol. For the same sequence, the Tm in data set [2] stood at 32.3 °C.
For the sequence GTCTTCGGAAACGAAGAC (((((((....))))))), the folding enthalpy in data set [1] was -30.5 kcal/mol. In addition, the Tm in data set [2] is 64.8 °C.
With GTCTTCGGAAACGGAGAC ((((.((....)).)))), in data set [1], the folding enthalpy is -39.1 kcal/mol. For the same sequence, the Tm in data set [2] was determined as 50.4 °C.
For the sequence GTCTTGAAAAAGAC (((((....))))), in data set [1], the folding enthalpy is -21.7 kcal/mol. For the same sequence, the Tm in data set [2] was 44.1 °C.
For GTCTTGCCGAAAGGCGAC (((..(((....)))))) the same measures were -10.7 kcal/mol and 38.3 °C.
GTCTTGCGAAAGCACGAC (((.(((....))).))): the folding enthalpy in data set [1] was -41.5 kcal/mol. The Tm in data set [2] turned out to be 52.1 °C.
In the same order, the values of GTCTTGCGAAAGCAGGAC (((.(((....))).))) are -27.4 kcal/mol and 58 °C.
Turning to GTCTTGTCGAAAGACGAC (((..(((....)))))), in data set [1], the folding enthalpy is -18.1 kcal/mol. Further, the Tm in data set [2] stood at 50.4 °C.
For the sequence GTCTTTCGAAAGAAGAC (((.(((....)))))), the folding enthalpy in data set [1] is -25.1 kcal/mol. Also, the Tm in data set [2] is 38.5 °C.
For GTGAAAGGAAACTTCCAC (((.(((....))).))) the same measures were -16.3 kcal/mol and 27.8 °C.
As for GTGAAAGGAAACTTTCGC (.(((((....))))).), the folding enthalpy in data set [1] is -27.3 kcal/mol. Besides, in data set [2], the Tm was 45.2 °C.
For the sequence GTGAACACGAAAGTGCAC (((..(((....)))))), the folding enthalpy in data set [1] was -14.1 kcal/mol. Moreover, the Tm in data set [2] worked out at 41.2 °C.
Consider GTGAACGAAAGTTAACAC ((((((....)))..))), for which, in data set [1], the folding enthalpy was -19.5 kcal/mol. Further, in data set [2], the Tm came to 35.5 °C.
For GTGAACGAAAGTTGCAC ((((((....))).))), the folding enthalpy in data set [1] was -19.8 kcal/mol. Moreover, the Tm in data set [2] is 37.3 °C.
Take GTGAACGAAAGTTGTCAC ((((((....)))..))): in data set [1], the folding enthalpy was -21.8 kcal/mol. In addition, in data set [2], the Tm turned out to be 27.9 °C.
For the sequence GTGAACGAAAGTTTGCAC ((((((....)))..))), the folding enthalpy in data set [1] is -15.4 kcal/mol. Also, in data set [2], the Tm is 32 °C.
For the sequence GTGAACGGAAACGTTCAC (((((((....))))))), the folding enthalpy in data set [1] is -30 kcal/mol. The Tm in data set [2] was 67.8 °C.
On to GTGAAGCCGAAAGGCCAC (((..(((....)))))), for which the folding enthalpy in data set [1] is -15.6 kcal/mol. The Tm in data set [2] was found to be 47.8 °C.
On to GTGAATCCGAAAGGACAC (((..(((....)))))), for which the folding enthalpy in data set [1] is -20.1 kcal/mol. For the same sequence, the Tm in data set [2] stood at 32.8 °C.
As to GTGAATCGAAAGATCAC (((.(((....)))))), in data set [1], the folding enthalpy is -26.3 kcal/mol. Also, in data set [2], the Tm turned out to be 45.3 °C.
Regarding GTGAATGGAAACATTTAC ((.((((....)))).)), the folding enthalpy in data set [1] is -32.9 kcal/mol. In addition, the Tm in data set [2] was 36.5 °C.
In the same order, the values of GTGACAGGAAACTGCCAC (((.(((....))).))) are -33 kcal/mol and 46.8 °C.
On to GTGACCCGAAAGGGCAC (((.(((....)))))), for which, in data set [1], the folding enthalpy was -22.9 kcal/mol. Further, the Tm in data set [2] came to 62.4 °C.
GTGACCGAAAGGTAGCAC ((((((....)))..))): the folding enthalpy in data set [1] is -16.9 kcal/mol. Further, in data set [2], the Tm amounted to 36.1 °C.
In the case of GTGACCGAAAGGTCTCAC ((((((....)))..))), the folding enthalpy in data set [1] was -10.6 kcal/mol. For the same sequence, the Tm in data set [2] stood at 41.2 °C.
Regarding GTGACCGAAAGGTGGCAC ((((((....)))..))), the folding enthalpy in data set [1] was -16.3 kcal/mol. In data set [2], the Tm stood at 40.7 °C.
As to GTGACCGAAAGGTGTCAC ((((((....)))..))), in data set [1], the folding enthalpy was -25.4 kcal/mol. Besides, in data set [2], the Tm turned out to be 45.8 °C.
Turning to GTGACCGAAAGGTTTCAC ((((((....)))..))), the folding enthalpy in data set [1] is -13.1 kcal/mol. For the same sequence, in data set [2], the Tm is 34.8 °C.
For GTGACCGCGAAAGCGCAC (((..(((....)))))) the same measures were -8.65 kcal/mol and 40.3 °C.
GTGACCGGAAACAGTCAC (((((.(....).))))): in data set [1], the folding enthalpy is -32.1 kcal/mol. In addition, the Tm in data set [2] was 45.2 °C.
Take GTGACCGGAAACGGTTGC (..((((....))))..): the folding enthalpy in data set [1] is -17.9 kcal/mol. Moreover, the Tm in data set [2] amounted to 47.6 °C.
As to GTGACGACGAAAGTCCAC (((..(((....)))))), the folding enthalpy in data set [1] is -13 kcal/mol. The Tm in data set [2] stood at 38.2 °C.
As to GTGACGCGAAAGCGACAC (((.(((....))).))), the folding enthalpy in data set [1] was -33.9 kcal/mol. Moreover, the Tm in data set [2] stood at 69.3 °C.
For GTGACGGCGAAAGCCCAC (((..(((....)))))), in data set [1], the folding enthalpy is -12.1 kcal/mol. Moreover, the Tm in data set [2] turned out to be 44.3 °C.
Turning to GTGACGGGAAACCACCAC (((..((....))..))), the folding enthalpy in data set [1] is -15.7 kcal/mol. Moreover, in data set [2], the Tm came to 27.4 °C.
Take GTGACGGGAAACCATCAC ((((.((....)).)))): in data set [1], the folding enthalpy is -32.6 kcal/mol. Also, the Tm in data set [2] amounted to 42.1 °C.
Take GTGACGGGAAACTGTCAC (((((.(....).))))): the folding enthalpy in data set [1] is -37.8 kcal/mol. Also, the Tm in data set [2] was determined as 54.8 °C.

The record behind these values is the array DNA melting data of Ke et al. (doi:10.1101/2024.01.08.574731).
